Assay outcomes (PubChem)
Compounds with a hit are over-represented: about 3.1% of the library has one in this group of screens.
GalR3 antagonist = blocks the human galanin receptor 3; inhibition, % at 3 µM; HEK293 GalR3-CNG cAMP membrane potential fluorescence; galR3 body fused to GalR1 C-terminus; hit rate 0.44% among 360,000; AID 651719;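 active = inhibition above the screen-wide average plus 3 SD, cut at about 13% in these data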;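 note: forskolin and galanin both at EC90 stimulate the cells; cAMP rise reported by CNG channel membrane potential dye signal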
Target sequence (O60755 1-299 limits assumed): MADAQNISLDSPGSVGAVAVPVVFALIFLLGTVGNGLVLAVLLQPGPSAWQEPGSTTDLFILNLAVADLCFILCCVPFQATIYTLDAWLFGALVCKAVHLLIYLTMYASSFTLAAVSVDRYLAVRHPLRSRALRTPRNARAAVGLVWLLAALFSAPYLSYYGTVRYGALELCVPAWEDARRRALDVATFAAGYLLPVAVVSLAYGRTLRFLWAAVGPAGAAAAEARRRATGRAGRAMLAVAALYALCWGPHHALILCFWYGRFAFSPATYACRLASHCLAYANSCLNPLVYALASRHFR
OX1R antag-1 = antagonists of human orexin 1 receptor; O43613; CHO/OX1R cells, Fluo-8 calcium fluorescence, orexin A; inhibition, % at 5 µM; hit rate 0.43% among 330,000;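 active = inhibition above its plate's threshold, mean inhibition of all tested compounds on the plate plus 3 SD, cut at about 37% in these data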
OX1R antag-2 = antagonists of human orexin 1 receptor (OX1R); O43613; OX1R-expressing cells, FRET antagonist read-out; inhibition, % at 6.6 µM; hit rate 1.8% among 330,000; in the data active = inhibition mostly above about 38%, no sharp cut-off; inactive = mostly below about 40%
GPR7 antagonist = antagonists of human GPR7 (neuropeptides B/W receptor 1); P48145; GPR7-expressing cells, fluorescence antagonist assay; inhibition, % at 4.4 µM; hit rate 1.1% among 290,000; AID 1861; in the data active = inhibition above about 16%, passing the limit was not always enough;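 note: cells stimulated with the agonist NPW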
Target sequence (P48145 whole entry, looked up): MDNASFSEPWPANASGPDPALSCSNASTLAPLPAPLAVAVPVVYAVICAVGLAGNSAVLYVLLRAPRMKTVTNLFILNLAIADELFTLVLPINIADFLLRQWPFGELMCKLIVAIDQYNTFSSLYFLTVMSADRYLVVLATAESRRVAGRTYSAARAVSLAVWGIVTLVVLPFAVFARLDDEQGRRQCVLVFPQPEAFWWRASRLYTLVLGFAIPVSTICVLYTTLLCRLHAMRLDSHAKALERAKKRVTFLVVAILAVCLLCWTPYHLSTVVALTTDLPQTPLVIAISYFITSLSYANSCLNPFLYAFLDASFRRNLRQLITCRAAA
CHO parental Ca = counter-screen: ATP calcium response change in parental CHO cells | parental CHO-K1, ATP-induced calcium, Fluo-8 fluorescence | inhibition, % at 5.6 µM | hit rate 0.63% among 330,000 | AID 463079;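 active = inhibition above that plate's mean sample inhibition plus 3 SD, cut at about 26% in these data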
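Assay system: untransfected parental CHO cell line. Also added: ATP agonist challenge. Dosing: one dose, 5.6 µM nominal. Measured by: Fluo-8 fluorescence. Read-out: % inhibition. Benchmarks: ATP wells versus no-ATP DMSO wells. Repeats: no replicates.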
GPR7 antag conf = human GPR7 antagonism, confirmation assay. shares compounds with GPR7 antagonist. GPR7-expressing cells, calcium fluorescence antagonist mode. inhibition, % at 4.4 µM. hit rate 52% among 2,400; in the data active = inhibition above about 24%;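 note: stimulated with the GPR7 agonist NPW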
MCHR1 antagonist = antagonizes human MCHR1, a GPR7 antagonist counter-screen; MCHR1-expressing cells, fluorescence antagonist assay; inhibition, % at 4.4 µM; AID 2148; shares compounds with GPR7 antagonist; hit rate 62% among 2,400; in the data active = inhibition above about 22%
Hits are given with their value; – = inactive; · = no result shown.

SMILES	GalR3 antagonist	OX1R antag-1	OX1R antag-2	GPR7 antagonist	CHO parental Ca	others
O=C1c2cccc3cccc(c23)C(=O)N1/N=C/c1c(O)n(-c2ccccc2)c(=O)[nH]c1=O	–	–	61	–	–
Cc1ccccc1C(=O)N1Cc2ccccc2-n2nncc2C1	–	·	·	·	·
Fc1ccc2nc(-c3ccc(CN4CCC(n5nnc6ccccc65)CC4)cc3)c(-c3ccccc3)nc2c1	–	·	·	·	·
CCc1ccc(NC2=NCCCS2)cc1	–	–	–	–	–
O=C1CC(N2CC=C(c3ccccc3)CC2)C(=O)N1c1ccc(F)cc1 (centres undefined)	–	–	–	24	–	GPR7 antag conf=–;MCHR1 antagonist=–
CCN(CC)S(=O)(=O)c1cc(NC(=O)C(C)N2CC=C(c3ccccc3)CC2)ccc1C (centres undefined)	–	–	–	–	43
COC(=O)C1=C(c2cccc(OCc3ccccc3)c2)C[C@@H]2CC[C@H]1N2C(=O)NCCc1ccc(F)cc1	–	–	–	·	–
C[n+]1c2ccccc2nc2ccc(NCCO)cc21	–	–	86	–	–
CN1CC=C(/C=C/c2ccc(-c3ccccc3)cc2)CC1	·	–	–	51	–	GPR7 antag conf=63;MCHR1 antagonist=51
Oc1c(Br)c(Br)c(Br)c(Br)c1Br	·	–	37	·	–
CCC(C)(O)C(=O)OC1C(=O)OC2CC3C(C)=CC(O)C(O)C3(C)C3C4(O)OCC23C1C(C)C4O (centres undefined)	–	·	·	·	·
COC(=O)c1ccccc1-n1c(C)nc2ccccc2c1=O	–	–	–	–	–
COc1ccc(/C=C/C2=CCN(C)CC2)cc1	–	–	–	–	–
O=C1NC(=O)C(=Cc2c(Cl)cccc2Cl)C(=O)N1	–	·	·	·	·
O=P(/C=C1\OCc2ccccc21)(Oc1ccccc1)Oc1ccccc1	–	·	·	·	·
CC1CN1c1cc2c(c3c1ccn3C)C1CCC2C1 (centres undefined)	–	·	·	·	·
NNc1n[nH]c(=S)n1N	–	–	61	–	–
N#CC1c2ccccc2-n2nncc2CN1S(=O)(=O)c1ccccc1 (centres undefined)	–	·	·	·	·
c1ccc(N2[C@@H]3CC[C@H]2c2ccccc2C3)cc1	–	·	·	·	·
O=C(N/N=C\C1C(=O)NC(=S)N(c2ccccc2)C1=O)c1ccc(O)cc1 (centres undefined)	–	–	46	–	–
C=CCC1(Cc2ccsc2)C(=O)NC(=O)NC1=O	–	·	·	·	·
O=C(Nc1cccc(C(F)(F)F)c1)OC1CN2CCC1CC2 (centres undefined)	–	–	–	–	–
CN1/C(=C\C=C\C2=[N+](C)c3ccc4ccccc4c3C2(C)C)C(C)(C)c2ccccc21	·	103	–	87	97	GPR7 antag conf=102;MCHR1 antagonist=104
CN1CCN(c2c(F)cc([N+](=O)[O-])c(N)c2Br)CC1	–	–	52	–	–
CC1CN(c2ccc([N+](=O)[O-])c3cccnc23)CC(C)N1 (centres undefined)	–	–	79	–	–
SMILES	GalR3 antagonist	OX1R antag-1	OX1R antag-2	GPR7 antagonist	CHO parental Ca	others
OCCNc1c2c(nc3ccccc13)CCCC2	–	–	–	–	–
Nc1c([N+](=O)[O-])cc(F)c(N2CCNCC2)c1Br	–	–	–	–	–
CC1CCC(C(C)C)C(OC(=O)Cn2c(COc3ccccc3)[n+](C)c3ccccc32)C1 (centres undefined)	–	36	–	58	50
c1ccc2c(c1)Sc1ccccc1N2CC1CN2CCC1CC2 (centres undefined)	·	–	–	30	–	GPR7 antag conf=47;MCHR1 antagonist=41
O=C(N/N=C/c1c(O)n(-c2ccccc2)c(=S)[nH]c1=O)c1ccccc1	–	–	–	–	–
OC(c1cccc(Cl)c1)(c1cccc(Cl)c1)C1CN2CCC1CC2 (centres undefined)	–	–	–	34	–	GPR7 antag conf=44;MCHR1 antagonist=51
Clc1ccccc1CNC1CN2CCC1CC2 (centres undefined)	–	–	–	–	–
O=C(CSC1c2ccccc2-c2ccccc21)N/N=C/c1ccccc1C(=O)O	–	–	54	–	–
CCOc1cc2c(cc1OCC)-n1cccc1C(c1ccc(C(C)C)cc1)NC2 (centres undefined)	–	–	–	36	56	GPR7 antag conf=34;MCHR1 antagonist=62
CCOc1ccc(Cl)cc1CNCCc1ccc(F)cc1	–	–	–	33	–	GPR7 antag conf=30;MCHR1 antagonist=29
O=C(O)c1cccc2nc3ccccc3nc12	–	–	48	–	–
Cc1cc(Br)c(NC(=O)CN2CC=C(c3ccccc3)CC2)c(Br)c1	–	–	–	–	–
COC(=O)C(O)(c1ccc(N(C)C(=O)c2ccc(Cl)c(Cl)c2)cc1)C(F)(F)F (centres undefined)	–	–	–	33	–	GPR7 antag conf=30;MCHR1 antagonist=–
COc1ccc(OC(=O)N(C)C[C@H]2OCc3cnnn3CCCC(=O)N([C@H](C)CO)C[C@H]2C)cc1	–	·	·	·	·
CCOc1ccc(NC(=O)c2c(O)[nH]c(=O)[nH]c2=O)cc1	–	–	–	·	–
CCOC(=O)C(O)(c1ccc(N(C)C(=O)c2ccc(Cl)c(Cl)c2)cc1)C(F)(F)F (centres undefined)	–	–	–	–	–
CC(C)C(=O)Nc1nnc(CCN(CCc2nnc(NC(=O)C(C)C)s2)[N+](=O)[O-])s1	–	–	–	–	–
COc1ccc(CN2Cc3cc(N4CCCCC4)ccc3-n3nncc3C2)cc1	–	·	·	·	·
CCOC(=O)c1ccc(NC(=O)c2c(O)[nH]c(=O)[nH]c2=O)cc1	–	–	–	48	–
Fc1cccc(-c2ccc3c(c2)CN(c2cccc(Cl)c2)Cc2cnnn2-3)c1	–	·	·	·	·
CC(=O)Nc1nnc(CCN(CCc2nnc(NC(C)=O)s2)[N+](=O)[O-])s1	–	–	–	32	–	GPR7 antag conf=–;MCHR1 antagonist=–
CCC(=O)OC1CCC2C3CCC4CC(=O)C=CC4(C)C3CCC12C (centres undefined)	–	·	·	·	·
COC(=O)C1CC(OC(C)=O)C(=O)[C@H]2C1(C)CC[C@H]1C(=O)OC(c3ccoc3)CC12C (some centres undefined)	–	·	·	·	·
C#C[C@]1(O)CC[C@H]2[C@@H]3[C@H](O)C[C@H]4C[C@@H](O)CC[C@]4(C)[C@H]3CC[C@@]21C	–	·	·	·	·
CC(C)OP(=O)(Oc1ccc(C(O)C(Cl)(Cl)Cl)cc1)OC(C)C (centres undefined)	–	–	59	–	–
Cc1nonc1-c1nc(-c2nonc2N)n[nH]1	–	–	–	32	–	GPR7 antag conf=–;MCHR1 antagonist=–
O=[N+]([O-])c1ccc(N2CCCC2)c2ncccc12	–	–	–	–	–
CC1CCN(S(=O)(=O)c2ccc(NN=C(C#N)C#N)cc2)CC1	·	–	101	–	–
Cn1c(=O)c2c(nc(-c3ccc(N(CCCl)CCCl)cc3)n2C)n(C)c1=O	–	·	·	·	·
